# In ChEMBL document CHEMBL1944511, “Bakuchiol derivatives as novel and potent cytotoxic agents: a report” (Eur J Med Chem, 2012):
# What was measured:
# [1] = test system: MCF7; assay: Growth inhibition of human MCF7 cells at 50 uM after 48 hrs by sulpharhodamine B assay; assay type: functional; settings: MCF7, 48 h, read-out: GI
# Procedure, shortened: (§1)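 This is the SRB protein-stain assay on adherent cells in RPMI-1640/MEM with 10% FCS. Each compound in DMSO (vehicle <0.2%) was applied at a single fixed concentration for 48 h. Cells were fixed with TCA and stained with SRB, and the dye was solubilised in Tris and read at 570/620 nm. Percent growth inhibition is relative to vehicle-treated controls, reported as mean ± SD of three experiments run in triplicate.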
# [2] = test system: A549; assay: Growth inhibition of human A549 cells at 50 uM after 48 hrs by sulpharhodamine B assay; assay type: functional; settings: A549, 48 h, read-out: GI; procedure, shortened: as §1
# [3] = test system: PC-3; assay: Growth inhibition of human PC3 cells at 50 uM after 48 hrs by sulpharhodamine B assay; assay type: functional; settings: PC-3, 48 h, read-out: GI
# Procedure, shortened: (§2)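 Cells grown in RPMI-1640/MEM with 10% FCS, penicillin/streptomycin, 37 °C, 5% CO2. Seeded in 96-well plates, allowed to adhere overnight, then exposed 48 h to analogs in DMSO (vehicle <0.2% in controls). TCA-fixed, stained with 0.4% SRB in 1% acetic acid, dye solubilized in 10 mM Tris base, OD 570 nm (ref 620 nm). Mean ± SD of three experiments run in triplicate.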
# [4] = test system: OVCAR-5; assay: Growth inhibition of human OVCAR5 cells at 50 uM after 48 hrs by sulpharhodamine B assay; assay type: functional; settings: OVCAR-5, 48 h, read-out: GI; procedure, shortened: as §1
# [5] = test system: IMR-32; assay: Growth inhibition of human IMR32 cells at 50 uM after 48 hrs by sulpharhodamine B assay; assay type: functional; settings: IMR-32, 48 h, read-out: GI; procedure, shortened: as §1
# [6] = test system: HeLa; assay: Growth inhibition of human HeLa cells at 50 uM after 48 hrs by sulpharhodamine B assay; assay type: functional; settings: read-out: GI; procedure, shortened: as §1
# [7] = test system: THP-1; assay: Growth inhibition of human THP1 cells at 50 uM after 48 hrs by sulpharhodamine B assay; assay type: functional; settings: THP-1, 48 h, read-out: GI; procedure, shortened: as §2
# [8] = test system: A549; assay: Growth inhibition of human A549 cells at 20 uM after 48 hrs by sulpharhodamine B assay; assay type: functional; settings: A549, 48 h, read-out: GI; procedure, shortened: as §1
# [9] = test system: PC-3; assay: Growth inhibition of human PC3 cells at 20 uM after 48 hrs by sulpharhodamine B assay; assay type: functional; settings: PC-3, 48 h, read-out: GI; procedure, shortened: as §1
# [10] = test system: IMR-32; assay: Growth inhibition of human IMR32 cells at 20 uM after 48 hrs by sulpharhodamine B assay; assay type: functional; settings: IMR-32, 48 h, read-out: GI; procedure, shortened: as §1
# [11] = test system: THP-1; assay: Growth inhibition of human THP1 cells at 20 uM after 48 hrs by sulpharhodamine B assay; assay type: functional; settings: THP-1, 48 h, read-out: GI; procedure, shortened: as §2
# [12] = test system: MCF7; assay: Growth inhibition of human MCF7 cells at 30 uM after 48 hrs by sulpharhodamine B assay; assay type: functional; settings: MCF7, 48 h, read-out: GI; procedure, shortened: as §1
# [13] = test system: A549; assay: Growth inhibition of human A549 cells at 30 uM after 48 hrs by sulpharhodamine B assay; assay type: functional; settings: A549, 48 h, read-out: GI; procedure, shortened: as §1
# [14] = test system: PC-3; assay: Growth inhibition of human PC3 cells at 30 uM after 48 hrs by sulpharhodamine B assay; assay type: functional; settings: PC-3, 48 h, read-out: GI; procedure, shortened: as §2
# [15] = test system: OVCAR-5; assay: Growth inhibition of human OVCAR5 cells at 30 uM after 48 hrs by sulpharhodamine B assay; assay type: functional; settings: OVCAR-5, 48 h, read-out: GI; procedure, shortened: as §1
# [16] = test system: IMR-32; assay: Growth inhibition of human IMR32 cells at 30 uM after 48 hrs by sulpharhodamine B assay; assay type: functional; settings: IMR-32, 48 h, read-out: GI; procedure, shortened: as §1
# [17] = test system: HeLa; assay: Growth inhibition of human HeLa cells at 30 uM after 48 hrs by sulpharhodamine B assay; assay type: functional; settings: read-out: GI; procedure, shortened: as §1
# [18] = test system: THP-1; assay: Growth inhibition of human THP1 cells at 30 uM after 48 hrs by sulpharhodamine B assay; assay type: functional; settings: THP-1, 48 h, read-out: GI; procedure, shortened: as §2
# [19] = test system: MCF7; assay: Growth inhibition of human MCF7 cells at 10 uM after 48 hrs by sulpharhodamine B assay; assay type: functional; settings: MCF7, 48 h, read-out: GI; procedure, shortened: as §1
# [20] = test system: MCF7; assay: Growth inhibition of human MCF7 cells at 5 uM after 48 hrs by sulpharhodamine B assay; assay type: functional; settings: MCF7, 48 h, read-out: GI; procedure, shortened: as §1
# [21] = test system: HEp-2; assay: Growth inhibition of human Hep2 cells at 50 uM after 48 hrs by sulpharhodamine B assay; assay type: functional; settings: HEp-2, 48 h, read-out: GI; procedure, shortened: as §1
# [22] = test system: HEp-2; assay: Growth inhibition of human Hep2 cells at 30 uM after 48 hrs by sulpharhodamine B assay; assay type: functional; settings: HEp-2, 48 h, read-out: GI; procedure, shortened: as §1
# [23] = test system: HEp-2; assay: Growth inhibition of human Hep2 cells at 20 uM after 48 hrs by sulpharhodamine B assay; assay type: functional; settings: HEp-2, 48 h, read-out: GI; procedure, shortened: as §1
# [24] = test system: HEp-2; assay: Growth inhibition of human Hep2 cells at 10 uM after 48 hrs by sulpharhodamine B assay; assay type: functional; settings: HEp-2, 48 h, read-out: GI; procedure, shortened: as §1
# [25] = test system: HEp-2; assay: Growth inhibition of human Hep2 cells at 5 uM after 48 hrs by sulpharhodamine B assay; assay type: functional; settings: HEp-2, 48 h, read-out: GI; procedure, shortened: as §1
# [26] = test system: A549; assay: Growth inhibition of human A549 cells at 10 uM after 48 hrs by sulpharhodamine B assay; assay type: functional; settings: A549, 48 h, read-out: GI; procedure, shortened: as §1
# [27] = test system: A549; assay: Growth inhibition of human A549 cells at 5 uM after 48 hrs by sulpharhodamine B assay; assay type: functional; settings: A549, 48 h, read-out: GI; procedure, shortened: as §1
# [28] = test system: DU-145; assay: Growth inhibition of human DU145 cells at 20 uM after 48 hrs by sulpharhodamine B assay; assay type: functional; settings: DU-145, 48 h, read-out: GI; procedure, shortened: as §1
# [29] = test system: DU-145; assay: Growth inhibition of human DU145 cells at 10 uM after 48 hrs by sulpharhodamine B assay; assay type: functional; settings: DU-145, 48 h, read-out: GI; procedure, shortened: as §1
# [30] = test system: DU-145; assay: Growth inhibition of human DU145 cells at 5 uM after 48 hrs by sulpharhodamine B assay; assay type: functional; settings: DU-145, 48 h, read-out: GI; procedure, shortened: as §1
# [31] = test system: THP-1; assay: Growth inhibition of human THP1 cells at 10 uM after 48 hrs by sulpharhodamine B assay; assay type: functional; settings: THP-1, 48 h, read-out: GI; procedure, shortened: as §2
# [32] = test system: THP-1; assay: Growth inhibition of human THP1 cells at 5 uM after 48 hrs by sulpharhodamine B assay; assay type: functional; settings: THP-1, 48 h, read-out: GI; procedure, shortened: as §2
# [33] = test system: PC-3; assay: Growth inhibition of human PC3 cells at 10 uM after 48 hrs by sulpharhodamine B assay; assay type: functional; settings: PC-3, 48 h, read-out: GI; procedure, shortened: as §1
# [34] = test system: PC-3; assay: Growth inhibition of human PC3 cells at 5 uM after 48 hrs by sulpharhodamine B assay; assay type: functional; settings: PC-3, 48 h, read-out: GI; procedure, shortened: as §2
# [35] = test system: IMR-32; assay: Growth inhibition of human IMR32 cells at 10 uM after 48 hrs by sulpharhodamine B assay; assay type: functional; settings: IMR-32, 48 h, read-out: GI; procedure, shortened: as §1
# [36] = test system: IMR-32; assay: Growth inhibition of human IMR32 cells at 5 uM after 48 hrs by sulpharhodamine B assay; assay type: functional; settings: IMR-32, 48 h, read-out: GI; procedure, shortened: as §1
# [37] = test system: HCT-15; assay: Growth inhibition of human HCT15 cells at 20 uM after 48 hrs by sulpharhodamine B assay; assay type: functional; settings: HCT-15, 48 h, read-out: GI; procedure, shortened: as §1
# [38] = test system: HCT-15; assay: Growth inhibition of human HCT15 cells at 10 uM after 48 hrs by sulpharhodamine B assay; assay type: functional; settings: HCT-15, 48 h, read-out: GI; procedure, shortened: as §1
# [39] = test system: HCT-15; assay: Growth inhibition of human HCT15 cells at 5 uM after 48 hrs by sulpharhodamine B assay; assay type: functional; settings: HCT-15, 48 h, read-out: GI; procedure, shortened: as §1
# [40] = test system: THP-1; assay: Cytotoxicity against human THP1 cells after 48 hrs by sulpharhodamine B assay; assay type: functional, cell-based; settings: THP-1, 48 h
# Procedure, shortened: (§3)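 Cells were grown in RPMI-1640/MEM with 10% FCS and penicillin/streptomycin at 37 °C under 5% CO2, then seeded and left to adhere overnight. Analogs in DMSO (vehicle <0.2%) were added at several concentrations for 48 h. Cells were fixed with cold 50% TCA, stained with 0.4% SRB in 1% acetic acid, solubilised in 10 mM Tris, and read at OD 570/620 nm. IC50 came from non-linear regression.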
# [41] = test system: DU-145; assay: Cytotoxicity against human DU145 cells after 48 hrs by sulpharhodamine B assay; assay type: functional, cell-based; settings: DU-145, 48 h; procedure, shortened: as §3
# [42] = test system: PC-3; assay: Cytotoxicity against human PC3 cells after 48 hrs by sulpharhodamine B assay; assay type: functional, cell-based; settings: PC-3, 48 h; procedure, shortened: as §3
# [43] = test system: HEp-2; assay: Cytotoxicity against human Hep2 cells after 48 hrs by sulpharhodamine B assay; assay type: functional, cell-based; settings: HEp-2, 48 h; procedure, shortened: as §3
# [44] = test system: MCF7; assay: Cytotoxicity against human MCF7 cells after 48 hrs by sulpharhodamine B assay; assay type: functional, cell-based; settings: MCF7, 48 h; procedure, shortened: as §3
# [45] = test system: A549; assay: Cytotoxicity against human A549 cells after 48 hrs by sulpharhodamine B assay; assay type: functional, cell-based; settings: A549, 48 h; procedure, shortened: as §3
# [46] = test system: SF-295; assay: Cytotoxicity against human SF295 cells after 48 hrs by sulpharhodamine B assay; assay type: functional, cell-based; settings: SF-295, 48 h; procedure, shortened: as §3
# [47] = test system: HCT-15; assay: Cytotoxicity against human HCT15 cells after 48 hrs by sulpharhodamine B assay; assay type: functional, cell-based; settings: HCT-15, 48 h; procedure, shortened: as §3
# [48] = test system: MCF7; assay: Growth inhibition of human MCF7 cells at 20 uM after 48 hrs by sulpharhodamine B assay; assay type: functional; settings: MCF7, 48 h, read-out: GI; procedure, shortened: as §1
smiles,measurement,setting,value
C=C[C@@](C)(/C=C/c1ccc(OC(C)=O)cc1)CCC=C(C)C [ACETYLBAKUCHIOL],inhibition of growth at 50 µM,[1],75%
same,inhibition of growth at 50 µM,[2],72%
same,inhibition of growth at 50 µM,[3],67%
same,inhibition of growth at 50 µM,[4],71%
same,inhibition of growth at 50 µM,[5],71%
same,inhibition of growth at 50 µM,[6],63%
same,inhibition of growth at 50 µM,[7],81%
same,inhibition of growth at 20 µM,[8],1%
same,inhibition of growth at 20 µM,[9],45%
same,inhibition of growth at 20 µM,[10],48%
same,inhibition of growth at 20 µM,[11],50%
same,inhibition of growth at 30 µM,[12],56%
same,inhibition of growth at 30 µM,[13],60%
same,inhibition of growth at 30 µM,[14],60%
same,inhibition of growth at 30 µM,[15],62%
same,inhibition of growth at 30 µM,[16],59%
same,inhibition of growth at 30 µM,[17],45%
same,inhibition of growth at 30 µM,[18],63%
same,inhibition of growth at 10 µM,[19],31%
same,inhibition of growth at 5 µM,[20],15%
same,inhibition of growth at 50 µM,[21],52%
same,inhibition of growth at 30 µM,[22],51%
same,inhibition of growth at 20 µM,[23],46%
same,inhibition of growth at 10 µM,[24],30%
same,inhibition of growth at 5 µM,[25],14%
same,inhibition of growth at 10 µM,[26],22%
same,inhibition of growth at 5 µM,[27],13%
same,inhibition of growth at 20 µM,[28],42%
same,inhibition of growth at 10 µM,[29],29%
same,inhibition of growth at 5 µM,[30],19%
same,inhibition of growth at 10 µM,[31],44%
same,inhibition of growth at 5 µM,[32],34%
same,inhibition of growth at 10 µM,[33],32%
same,inhibition of growth at 5 µM,[34],21%
same,inhibition of growth at 10 µM,[35],34%
same,inhibition of growth at 5 µM,[36],27%
same,inhibition of growth at 20 µM,[37],57%
same,inhibition of growth at 10 µM,[38],46%
same,inhibition of growth at 5 µM,[39],31%
same,IC50,[40],18 µM
same,IC50,[41],26 µM
same,IC50,[42],23 µM
same,IC50,[43],20 µM
same,IC50,[44],25 µM
same,IC50,[45],40 µM
same,IC50,[46],8 µM
same,IC50,[47],11 µM
same,inhibition of growth at 20 µM,[48],44%
